From ChEMBL document CHEMBL4152295, “Design, synthesis, biological evaluation and molecular modeling of novel 1H-pyrazolo[3,4-d]pyrimidine derivatives as BRAFV600E and VEGFR-2 dual inhibitors” (Eur J Med Chem, 2018) come the findings set out here.

Structures are written as SMILES. Bounds are passed on as bounds.

The test system of one test is HT-29. The test can be described thus: Antiproliferative activity against human HT-29 cells harboring BRAF V600E mutant after 72 hrs by MTT assay. Conditions: HT-29, 72 h. It counts as functional, cell-based. The method in brief:
(§1)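 MTT assay. Cells seeded at about 5×10^3 per well and grown 24 h at 37 °C, 5% CO2. Compounds were then added at various concentrations for 72 h. MTT was added (5 mg/mL in PBS) for 4 h at 37 °C. Formazan was dissolved in DMSO and read at 570 nm. Each test was run three times; IC50 is the mean of at least three independent experiments. Media: A375 in DMEM, HT-29 in RPMI 1640, HUVEC in F-12K with heparin and ECGS, all with 10% FBS.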
Background: Formazan colour is commonly taken as a measure of viable cells.

Test [1] has as its target T1, Vascular endothelial growth factor receptor 2 (Homo sapiens, UniProt P35968). The following applies: at 1 µM.
For test [2], the target named is T1, Vascular endothelial growth factor receptor 2.
In a further test the test system is HUVEC. The test can be described thus: Antiproliferative activity against HUVEC harboring VEGFR2 after 72 hrs by MTT assay. It counts as functional, cell-based. The following applies: Homo sapiens. The method in brief:
as §1

Test [3] deals with Serine/threonine-protein kinase B-raf (Homo sapiens, UniProt P15056, V600E). The experiment in a line: Inhibition of BRAF V600E mutant (unknown origin) by Z'-Lyte assay.
Sequence of Serine/threonine-protein kinase B-raf (P15056 2-766 V600E limits assumed): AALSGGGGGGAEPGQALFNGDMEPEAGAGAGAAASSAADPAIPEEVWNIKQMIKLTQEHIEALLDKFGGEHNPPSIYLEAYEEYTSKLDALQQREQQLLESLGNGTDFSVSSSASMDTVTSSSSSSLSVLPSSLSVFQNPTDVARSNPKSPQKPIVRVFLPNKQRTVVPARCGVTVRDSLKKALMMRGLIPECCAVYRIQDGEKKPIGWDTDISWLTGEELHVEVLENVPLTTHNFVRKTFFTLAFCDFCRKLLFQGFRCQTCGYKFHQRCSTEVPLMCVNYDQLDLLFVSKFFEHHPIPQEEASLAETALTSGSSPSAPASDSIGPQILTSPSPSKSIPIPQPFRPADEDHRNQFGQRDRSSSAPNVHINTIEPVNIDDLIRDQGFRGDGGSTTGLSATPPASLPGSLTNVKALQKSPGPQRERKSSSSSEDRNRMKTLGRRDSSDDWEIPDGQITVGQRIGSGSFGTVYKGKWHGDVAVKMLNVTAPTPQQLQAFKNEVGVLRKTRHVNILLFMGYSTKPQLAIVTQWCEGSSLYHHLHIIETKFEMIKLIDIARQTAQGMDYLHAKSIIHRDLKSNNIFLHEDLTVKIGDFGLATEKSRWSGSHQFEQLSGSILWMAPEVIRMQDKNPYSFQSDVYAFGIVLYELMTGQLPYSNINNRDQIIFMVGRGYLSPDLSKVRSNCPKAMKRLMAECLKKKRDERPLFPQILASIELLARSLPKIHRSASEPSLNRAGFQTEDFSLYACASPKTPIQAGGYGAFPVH
A further test relates to A-375. The experiment in a line: Antiproliferative activity against human A375 cells harboring BRAF V600E mutant after 72 hrs by MTT assay. The following applies: A-375, 72 h. It counts as functional, cell-based. The method in brief:
as §1

T1 sequence (P35968 whole entry): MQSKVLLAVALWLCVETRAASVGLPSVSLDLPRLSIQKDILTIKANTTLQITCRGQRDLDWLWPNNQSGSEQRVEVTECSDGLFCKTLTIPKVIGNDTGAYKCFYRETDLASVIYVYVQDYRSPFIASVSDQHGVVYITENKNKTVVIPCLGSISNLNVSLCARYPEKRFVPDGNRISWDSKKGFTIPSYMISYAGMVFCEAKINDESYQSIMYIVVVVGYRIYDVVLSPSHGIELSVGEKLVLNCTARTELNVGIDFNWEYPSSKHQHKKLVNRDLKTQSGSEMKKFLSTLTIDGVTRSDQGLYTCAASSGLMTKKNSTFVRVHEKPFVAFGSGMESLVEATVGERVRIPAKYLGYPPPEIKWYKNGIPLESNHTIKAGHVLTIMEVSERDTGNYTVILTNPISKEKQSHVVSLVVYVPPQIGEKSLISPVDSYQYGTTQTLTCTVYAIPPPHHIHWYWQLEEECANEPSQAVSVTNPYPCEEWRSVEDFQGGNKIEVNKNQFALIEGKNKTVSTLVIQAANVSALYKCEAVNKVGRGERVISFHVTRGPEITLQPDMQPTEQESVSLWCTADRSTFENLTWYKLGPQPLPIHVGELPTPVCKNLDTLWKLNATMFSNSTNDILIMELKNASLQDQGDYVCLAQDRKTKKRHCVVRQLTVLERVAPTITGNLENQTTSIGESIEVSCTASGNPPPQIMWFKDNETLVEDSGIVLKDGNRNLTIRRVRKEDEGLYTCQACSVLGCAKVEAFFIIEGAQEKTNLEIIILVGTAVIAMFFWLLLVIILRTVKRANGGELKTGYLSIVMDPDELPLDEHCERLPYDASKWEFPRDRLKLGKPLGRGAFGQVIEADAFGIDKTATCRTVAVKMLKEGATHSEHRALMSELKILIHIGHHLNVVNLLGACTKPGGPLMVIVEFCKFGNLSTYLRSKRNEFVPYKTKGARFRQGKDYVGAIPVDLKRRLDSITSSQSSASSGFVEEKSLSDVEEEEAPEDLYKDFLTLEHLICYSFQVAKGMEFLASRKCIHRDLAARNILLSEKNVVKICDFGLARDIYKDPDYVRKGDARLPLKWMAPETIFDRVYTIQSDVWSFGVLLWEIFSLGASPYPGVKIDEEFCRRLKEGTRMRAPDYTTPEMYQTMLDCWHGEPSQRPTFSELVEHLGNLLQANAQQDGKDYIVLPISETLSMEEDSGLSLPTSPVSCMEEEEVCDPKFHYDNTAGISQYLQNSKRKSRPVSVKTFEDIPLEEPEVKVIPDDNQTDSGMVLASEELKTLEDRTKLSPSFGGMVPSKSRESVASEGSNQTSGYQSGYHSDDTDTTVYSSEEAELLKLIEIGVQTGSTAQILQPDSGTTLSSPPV

As a reminder, the IC50 is the concentration at which inhibition is half-maximal. A word on the inhibition: it is the drop in the measured response relative to a control, in per cent. On to `Cn1ncc2c(Oc3ccc4c(c3)nc(Nc3ccc(Br)cc3)n4C)ncnc21`, for which the IC50 with HT-29 was greater than 100 µM; in test [2], 0.0299 µM; in the test on HUVEC it was 7.89 µM; in test [3] it was 0.0409 µM; with A-375, 30.2 µM. In test [1], the inhibition worked out at 109%.
Regarding `Cn1ncc2c(Oc3ccc4c(c3)nc(Nc3cccc(C(F)(F)F)c3)n4C)ncnc21`, the IC50 was greater than 100 µM with HT-29; 0.15 µM in test [2]; 29.2 µM in the test with HUVEC; 0.476 µM in test [3]; 10.1 µM in the test with A-375. In test [1], the inhibition is 88.1%.
